We go through 6 compounds from ChEMBL document CHEMBL6121022, “Cytotoxic and Noncytotoxic Steroidal Constituents of Cryptolepis dubia” (J Nat Prod, 2025).

In test [1] the test system is HT-29. The experiment in a line: Cytotoxicity against human HT-29 cells assessed as inhibition of cell viability incubated for 72 hrs by celltiter-blue cell viability assay. Format: functional, cell-based. To be noted: HT-29, 72 h. The procedure, abridged: (§1)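 Cells grown in RPMI 1640 or DMEM with 10% FBS, penicillin 100 units/mL and streptomycin 100 μg/mL. Treated with compounds for 72 h; vehicle negative control, paclitaxel positive control. Viability read by CellTiter-Blue absorbance. IC50 relative to vehicle control by nonlinear regression; triplicate measurements, representative of three independent experiments.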
(The colour change of resazurin is a common sign of viable cells or microbes.)

The test system of test [2] is MDA-MB-231. The test can be described thus: Cytotoxicity against human MDA-MB-231 cells assessed as inhibition of cell viability incubated for 72 hrs by celltiter-blue cell viability assay. In kind it is functional, cell-based. To be noted: MDA-MB-231, 72 h. The essentials: as §1
For test [3], the system named is OVCAR-5. The experiment in a line: Cytotoxicity against human OVCAR-5 cells assessed as inhibition of cell viability incubated for 72 hrs by celltiter-blue cell viability assay. To be noted: OVCAR-5, 72 h. In kind it is functional, cell-based. The procedure, abridged:
as §1

The subject of test [4] is OVCAR-3. The experiment in a line: Cytotoxicity against human OVCAR-3 cells assessed as inhibition of cell viability incubated for 72 hrs by celltiter-blue cell viability assay. In kind it is functional, cell-based. Particulars: OVCAR-3, 72 h. The essentials:
as §1

Test [5] relates to MDA-MB-435. The test can be described thus: Cytotoxicity against human MDA-MB-435 cells assessed as inhibition of cell viability incubated for 72 hrs by celltiter-blue cell viability assay. In kind it is functional, cell-based. To be noted: MDA-MB-435, 72 h. The essentials:
as §1

A short description of test [6]: Inhibition of Na+/K+-ATPase (unknown origin) by luminescent ADP detection assay. More on the design: species or system Homo sapiens. The procedure, abridged:
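NKA activity read as ADP formed, by luminescent ADP detection (ADP-Glo Max). IC50 is the concentration giving 50% inhibition of NKA activity. In vitro measurements were run in triplicate and are representative of three independent experiments.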

The structures appear in SMILES notation. Where only a bound is given, the exact number is not on record here.

The IC50 is the concentration that inhibits the measured activity by half.

For `C[C@]12CC[C@H]3[C@@H](C=CC4=CC(=O)[C@H](O)C[C@@]43C)[C@@H]1CC[C@@H]2C(=O)CO`, the IC50 in test [1], in test [2], in test [3], in test [4] and in test [5] was more than 10 µM each time.
With `C[C@]12CC[C@H]3[C@@H](C=CC4=CC(=O)[C@H](O)C[C@@]43C)[C@@H]1CC[C@@H]2C(=O)O`, the IC50 in test [1] was more than 10 µM; in test [2] it was more than 10 µM; in test [3], more than 10 µM; in test [6], more than 100 µM; in test [4], more than 10 µM; in test [5], more than 10 µM.
For `CO[C@H]1C[C@H](O[C@H]2CC[C@@]3(C)[C@@H](C2)C[C@@H]2O[C@]24[C@@H]3[C@H](OC(C)=O)C(=O)[C@]2(C)[C@@H](C3=CC(=O)OC3)CC[C@]42O)O[C@@H](C)[C@@H]1OC(C)=O`, the IC50 in test [1] was more than 10 µM; in test [2] it was more than 10 µM; in test [3], more than 10 µM; in test [6], more than 100 µM; in test [4], more than 10 µM; in test [5] it was more than 10 µM.
Take `CO[C@H]1C[C@H](O[C@H]2CC[C@@]3(C)[C@@H](C2)C[C@@H]2O[C@]24[C@@H]3[C@H](O)C(=O)[C@]2(C)[C@H](C3=CC(=O)OC3)CC[C@]42O)O[C@@H](C)[C@@H]1O`: the IC50 in test [1] was more than 10 µM; in test [2] it was more than 10 µM; in test [3], more than 10 µM; in test [6] it was 40 µM; in test [4], 7 µM; in test [5], more than 10 µM.
In turn, `C[C@H]1O[C@@H](O[C@H]2[C@@H](O)C[C@H](O[C@H]3[C@@H](O)C[C@H](O[C@H]4CC[C@@]5(C)[C@H](CC[C@@H]6[C@@H]5CC[C@]5(C)[C@@H](C7=CC(=O)OC7)CC[C@]65O)C4)O[C@@H]3C)O[C@@H]2C)C[C@H](O)[C@@H]1O` [DIGITOXIN] registered an IC50 in test [6] of 0.46 µM.
`CC(=O)O[C@H]1C(=O)[C@@]2(C)[C@H]([C@H](OC(=O)c3ccccc3)[C@]3(O)C[C@H](OC(=O)[C@H](O)[C@@H](NC(=O)c4ccccc4)c4ccccc4)C(C)=C1C3(C)C)[C@]1(OC(C)=O)CO[C@@H]1C[C@@H]2O` [PACLITAXEL]: the IC50 in test [1] stood at 0.0034 µM.
